Results on 24 molecules are retold here after ChEMBL document CHEMBL3860086, “Antivirulence C-Mannosides as Antibiotic-Sparing, Oral Therapeutics for Urinary Tract Infections” (J Med Chem, 2016).

Calls of active or inactive are those of the source. The calls are words filed in the database; no cut-off is given here.

Series [1] is described as follows: Ratio of drug level in C3H/HeN mouse urine to IC50 for Escherichia coli UTI89 FimH-mediated biofilm formation.
The subject of series [2] is Escherichia coli. Nature of the series: Antibacterial activity against Escherichia coli UTI89 with kanamycin cassette inserted in chromosome in C3H/HeN mouse chronic cystitis model assessed as decrease in bacterial burden in urinary bladder at 50 mg/kg, po administered 14 days post infection measured at 12 hrs post dose (reference value: 10^7 CFU). Type of series: functional. A digest of the protocol:
(§1)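 Female C3H/HeN mice (6–8 weeks) are infected transurethrally under isoflurane with 1–2 × 10^8 UTI89KAN (type 1-induced, PBS-washed) in 50 μL. Urine titers at day 12 select chronic infection (≥10^5). At 2 weeks, mice get oral gavage of 100 μL mannoside in 10% cyclodextrin. At set times, bladders are homogenized, serially diluted and plated on kanamycin LB for CFU.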

The target in series [3] is Type 1 fimbrin D-mannose specific adhesin (Escherichia coli K-12) (UniProt P08191). Briefly: Inhibition of Escherichia coli UTI89 FimH assessed as decrease in hemagglutination of guinea pig red blood cells after 4 to 18 hrs. A digest of the protocol: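 Hemagglutination inhibition with clinical UPEC strain UTI89 and guinea pig red blood cells, run per an earlier described protocol.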

The test system of series [4] is Escherichia coli. Briefly: Antibacterial activity against Escherichia coli UTI89 with kanamycin cassette inserted in chromosome in C3H/HeN mouse chronic cystitis model assessed as decrease in bacterial burden in urinary bladder at 50 mg/kg, po administered 14 days post infection measured at 2 hrs post dose (reference value: 10^7 CFU). In kind it is functional. In a few lines: as §1

Series [5] can be described thus: Drug uptake in C3H/HeN mouse urine at 50 mg/kg, po administered through gavage after 1 hr by LC-MS/MS analysis. In kind it is ADME, organism-based. To be noted: in vivo. A digest of the protocol: (§2)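 Mouse urine PK: C3H/HeN mice given 100 μL of 10 mg/mL mannoside in 10% cyclodextrin (50 mg/kg) by oral gavage. Urine sampled at several time points over 8 h and mannoside quantified by HPLC and mass spectrometry.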

The nature of series [6]: Half life in simulated gut fluid (unknown origin). Type of series: ADME. In a few lines:
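Stability is measured in simulated gut fluid at pH 1.2.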

Series [7] deals with Escherichia coli. Nature of the series: Antibacterial activity against Escherichia coli UTI89 with kanamycin cassette inserted in chromosome in C3H/HeN mouse chronic cystitis model assessed as decrease in bacterial burden in urinary bladder at 50 mg/kg, po administered 14 days post infection measured at 6 hrs post dose (reference value: 10^7 CFU). In kind it is functional. In a few lines:
as §1

Series [8] in a line: Half life in liver microsomes (unknown origin). Type of series: ADME.
Series [9] relates to Escherichia coli. Nature of the series: Antibacterial activity against Escherichia coli UTI89 with kanamycin cassette inserted in chromosome in C3H/HeN mouse chronic cystitis model assessed as decrease in bacterial burden in urinary bladder at 25 mg/kg, po administered 14 days post infection measured at 12 hrs post dose relative to control. In kind it is functional. In a few lines: as §1

In series [10] the target is Type 1 fimbrin D-mannose specific adhesin (Escherichia coli K-12) (UniProt P08191). Nature of the series: Binding affinity to Escherichia coli UTI89 FimH lectin domain at 100 uM after 30 mins by SYPRO Orange-staining-based differential scanning fluorimetry. A digest of the protocol: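 Thermal shift (DSF) binding with FimH lectin domain (FimHL) at 10 μM, with or without 100 μM mannoside; otherwise run per an earlier described method.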
(In general: DSF heats the sample and reads unfolding from a dye or from intrinsic fluorescence.)

For series [11], the system named is Escherichia coli. Briefly: Antibacterial activity against Escherichia coli UTI89 with kanamycin cassette inserted in chromosome in C3H/HeN mouse acute cystitis model assessed as decrease in bacterial burden in urinary bladder at 25 mg/kg, po administered 30 mins prior to infection measured at 6 hrs post infection relative to control. Type of series: functional. A digest of the protocol: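 Female C3H/HeN mice (6–8 weeks) get 25 mg/kg mannoside by mouth in 10% cyclodextrin 30 min before infection. Infection is transurethral: 50 μL of 1–2 × 10^7 UTI89KAN under isoflurane. The inoculum is grown type 1-inducing (2 × 24 h static LB, 37 °C), washed and resuspended in PBS. At 6 h, bladders are homogenized, serially diluted and plated on LB with 50 μg/mL kanamycin for CFU.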

Series [12] can be described thus: Drug uptake in C3H/HeN mouse urine at 50 mg/kg, po administered through gavage after 8 hrs by LC-MS/MS analysis. In kind it is ADME, organism-based. The settings on record: read-out: Drug uptake. In a few lines: as §2
The nature of series [13]: Clearance in Sprague-Dawley rat at 3 mg/kg, iv after 5 mins to 24 hrs by LC-MS/MS analysis. In kind it is ADME, organism-based. The settings on record: in vivo. A digest of the protocol:
(§3)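 Rat plasma PK: mannoside concentrations in plasma followed after either a 10 mg/kg oral dose or a 3 mg/kg intravenous dose.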

A short description of series [14]: Ratio of drug level in C3H/HeN mouse urine to EC90 for Escherichia coli UTI89 FimH-mediated hemagglutination of guinea pig red blood cells.
Series [15] can be described thus: Volume of distribution at steady state in Sprague-Dawley rat at 3 mg/kg, iv after 5 mins to 24 hrs by LC-MS/MS analysis. Type of series: ADME, organism-based. To be noted: in vivo. A digest of the protocol: as §3
Series [16] in a line: Oral bioavailability in Sprague-Dawley rat at 10 mg/kg after 15 mins to 24 hrs by LC-MS/MS analysis. To be noted: in vivo. In kind it is ADME, organism-based. In a few lines: as §3

Type 1 fimbrin D-mannose specific adhesin (Escherichia coli K-12), sequence (P08191 whole entry, the tested form may be a part): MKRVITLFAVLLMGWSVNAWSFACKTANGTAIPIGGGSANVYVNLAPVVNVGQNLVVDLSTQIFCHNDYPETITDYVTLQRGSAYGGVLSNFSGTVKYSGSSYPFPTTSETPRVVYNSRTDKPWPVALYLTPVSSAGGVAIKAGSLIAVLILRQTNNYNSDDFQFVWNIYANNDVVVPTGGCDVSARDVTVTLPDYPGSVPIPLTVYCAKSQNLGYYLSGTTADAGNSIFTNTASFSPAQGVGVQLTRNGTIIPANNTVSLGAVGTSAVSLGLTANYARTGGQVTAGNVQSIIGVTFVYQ

For the molecule `CNC(=O)c1cc(C(=O)NC)cc(-c2ccc(O[C@H]3O[C@H](CO)[C@@H](O)[C@H](O)[C@@H]3O)c(C)c2)c1`, the Ratio in series [1] was more than 10. In addition, the Activity with Escherichia coli [2] is reported as 100000 CFU; in the series with Escherichia coli [4], 100000 CFU; in the series with Escherichia coli [7], 10000 CFU. Also, the 90% effect concentration (EC90) (commonly the concentration at which the effect reaches the 90% level) in [3] was determined as 16 nM. For the same molecule, the Drug uptake result in series [5] is listed as “Active”. For the same molecule, the half-life in series [6] and in series [8] was more than 2 h each time. Besides, the outcome in the series with Escherichia coli [9] was Active.
Turning to `Cc1cc(-c2ccc3cc[nH]c(=O)c3c2)ccc1[C@@H](O)[C@H]1O[C@H](CO)[C@@H](O)[C@H](O)[C@@H]1O`, the Tm in [10] was 77.5 °C. For the same molecule, in series [3], the EC90 was determined as 8 nM. The “fold change (FC)” value with Escherichia coli [11] was determined as 2.
As for `CNC(=O)c1cccc(-c2ccc(C[C@H]3O[C@H](CO)[C@@H](O)[C@H](O)[C@@H]3O)cc2)c1`, the EC90 in series [3] was found to be 1000 nM.
Still for that read-out and setting: for `COC(=O)c1cccc(-c2ccc(N[C@H]3O[C@H](CO)[C@@H](O)[C@H](O)[C@@H]3O)cc2)c1` the value was 4000 nM.
Consider `Cc1cc(-c2cccc3cnccc23)ccc1[C@@H](O)[C@H]1O[C@H](CO)[C@@H](O)[C@H](O)[C@@H]1O`, for which the Tm in series [10] stood at 74.6 °C. For the same molecule, the 90% effect concentration (EC90) in [3] amounted to 125 nM.
The like results for `Cc1cc(-c2cccc3cnccc23)ccc1O[C@H]1O[C@H](CO)[C@@H](O)[C@H](O)[C@@H]1O` were, in that order, 75 °C and 62 nM.
For `CNC(=O)c1cccc(-c2ccc(C[C@H]3O[C@H](CO)[C@@H](O)[C@H](O)[C@@H]3O)c(C)c2)c1`, the 90% effect concentration (EC90) in series [3] amounted to 2000 nM.
On to `CNC(=O)c1cccc(-c2ccc([C@@H](O)[C@H]3O[C@H](CO)[C@@H](O)[C@H](O)[C@@H]3O)c(C)c2)c1`, for which, in [10], the Tm is 75.4 °C. For the same molecule, the concentration at 8 h in series [12] came out at 50 µM. In addition, the Ratio in series [1] is more than 10; in series [14], 1600. Moreover, in series [13], the clearance (usually the volume of plasma or blood freed of the substance per unit of time) came out at 34.9 mL/min/kg. Further, in series [3], the EC90 was 31 nM. The “fold change (FC)” value in the series with Escherichia coli [9] came to 3.
In the case of `Cc1cc(-c2ccc3c(c2)C(=O)NCC3)ccc1[C@@H](O)[C@H]1O[C@H](CO)[C@@H](O)[C@H](O)[C@@H]1O`, in series [10], the Tm worked out at 76.5 °C. The EC90 in [3] was found to be 6 nM. Further, in the series on Escherichia coli [11], the result was Active.
As to `Cc1cc(-c2ccc3cc[nH]c(=O)c3c2)ccc1O[C@H]1O[C@H](CO)[C@@H](O)[C@H](O)[C@@H]1O`, the Tm in series [10] was determined as 75.4 °C. Also, in series [15], the Vdss (usually a proportionality between amount in the body and measured concentration, not a real space) was determined as 6.7 L. For the same molecule, in series [13], the clearance is 408 mL/min/kg. In addition, the concentration for an effect of 90% (EC90) in series [3] worked out at 31 nM. The half-life in series [6] and in series [8] was more than 2 h throughout. In [16], this molecule yielded an F of 7%. For the same molecule, the “fold change (FC)” value in the series on Escherichia coli [11] came to 2.
In the case of `COC(=O)c1cccc(-c2ccc(NC(=O)[C@H]3O[C@H](CO)[C@@H](O)[C@H](O)[C@@H]3O)cc2)c1`, the EC90 in series [3] is 16000 nM.
As to `CNC(=O)c1cccc(-c2ccc(O[C@H]3O[C@H](COC(C)=O)[C@@H](OC(C)=O)[C@H](OC(C)=O)[C@@H]3OC(C)=O)c(C)c2)c1`, the concentration at 8 h in series [12] was determined as 20 µM. For the same molecule, the Ratio in series [1] was more than 10. In addition, the outcome in the series with Escherichia coli [11] and with Escherichia coli [9] was Active.
Consider `Cc1cc(-c2ccc3c(c2)C(=O)NCC3)ccc1O[C@H]1O[C@H](CO)[C@@H](O)[C@H](O)[C@@H]1O`, for which, in series [10], the Tm was 75 °C. Further, the 90% effect concentration (EC90) in [3] was 32 nM.
The like results for `CNC(=O)c1cccc(-c2ccc([C@@H](O)[C@H]3O[C@H](CO)[C@@H](O)[C@H](O)[C@@H]3O)cc2)c1` were, in that order, 72.8 °C and 250 nM.
The like results for `CNC(=O)c1cccc(-c2ccc([C@H](O)[C@H]3O[C@H](CO)[C@@H](O)[C@H](O)[C@@H]3O)c(C)c2)c1` were, in that order, 66.4 °C and 24000 nM.
Regarding `O=C(NC[C@H]1O[C@H](CO)[C@@H](O)[C@H](O)[C@@H]1O)c1ccc(Br)cc1`, the EC90 in series [3] is 16000 nM.
Consider `OC[C@H]1O[C@H](n2cc(-c3ccccc3)nn2)[C@@H](O)[C@@H](O)[C@@H]1O`, for which the concentration for an effect of 90% (EC90) in [3] was determined as 32000 nM.
On the same count and under the same terms, for `COC(=O)c1cccc(-c2ccc(S[C@H]3O[C@H](CO)[C@@H](O)[C@H](O)[C@@H]3O)cc2)c1` the value was 4000 nM.
Take `CNC(=O)c1cccc(-c2ccc(O[C@H]3O[C@H](COP(=O)(O)O)[C@@H](O)[C@H](O)[C@@H]3O)c(C)c2)c1`: in the series with Escherichia coli [11], the outcome was Active.
In the case of `CNC(=O)c1cccc(-c2ccc(O[C@H]3O[C@H](CO)[C@@H](O)[C@H](O)[C@@H]3O)cc2)c1`, the Tm in [10] stood at 73.2 °C. In addition, the EC90 in [3] stood at 500 nM.
As for `CNC(=O)c1cccc(-c2ccc(O[C@H]3O[C@H](CO)[C@@H](O)[C@H](O)[C@@H]3O)c(C)c2)c1`, the Tm in [10] is 74.5 °C. Also, in [12], the concentration at 8 h was determined as 1 µM. Further, the Ratio in series [1] is more than 10. This molecule also gave a clearance in series [13] of 98.4 mL/min/kg. The EC90 in series [3] turned out to be 62 nM. Moreover, the Drug uptake entry in series [5] is reported as “Active”.
As for `CNC(=O)c1cccc(-c2ccc([C@H](O)[C@H]3O[C@H](CO)[C@@H](O)[C@H](O)[C@@H]3O)cc2)c1`, the Tm in series [10] was 67.2 °C. Also, the concentration for an effect of 90% (EC90) in [3] came to 24000 nM.
As to `Cc1cc(-c2ccc3ccnc(N)c3c2)ccc1O[C@H]1O[C@H](CO)[C@@H](O)[C@H](O)[C@@H]1O`, the Tm in series [10] turned out to be 75.1 °C. In series [3], the EC90 came to 20 nM.
In the case of `Cc1cc(-c2ccc3ccnc(N)c3c2)ccc1[C@@H](O)[C@H]1O[C@H](CO)[C@@H](O)[C@H](O)[C@@H]1O`, the Tm in [10] is 77.7 °C. The concentration for an effect of 90% (EC90) in [3] was 6 nM. In addition, the result in the series on Escherichia coli [11] was Active.
